# Assay results taken from ChEMBL document CHEMBL3621164, “Discovery of Triazole CYP11B2 Inhibitors with in Vivo Activity in Rhesus Monkeys” (ACS Med Chem Lett, 2015).
# Experiments:
# Homo sapiens = species: Homo sapiens; assay: Selectivity index, ratio IC50 for human CYP11B1 to IC50 for human CYP11B2
# Summary of the method: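 Ratio of human CYP11B1 IC50 to human CYP11B2 IC50; each IC50 calculated from n ≥ 2 determinations.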
# [1] = biological target: T1, Cytochrome P450 11B1, mitochondrial (Homo sapiens, UniProt P15538); assay: (§1) Inhibition of human CYP11B1 expressed in V79 cells assessed as cortisol level after 3 hrs by HTRF assay in presence of 250 nM 11-deoxycortisol; assay type: cell-based
# T1 sequence (P15538 whole entry): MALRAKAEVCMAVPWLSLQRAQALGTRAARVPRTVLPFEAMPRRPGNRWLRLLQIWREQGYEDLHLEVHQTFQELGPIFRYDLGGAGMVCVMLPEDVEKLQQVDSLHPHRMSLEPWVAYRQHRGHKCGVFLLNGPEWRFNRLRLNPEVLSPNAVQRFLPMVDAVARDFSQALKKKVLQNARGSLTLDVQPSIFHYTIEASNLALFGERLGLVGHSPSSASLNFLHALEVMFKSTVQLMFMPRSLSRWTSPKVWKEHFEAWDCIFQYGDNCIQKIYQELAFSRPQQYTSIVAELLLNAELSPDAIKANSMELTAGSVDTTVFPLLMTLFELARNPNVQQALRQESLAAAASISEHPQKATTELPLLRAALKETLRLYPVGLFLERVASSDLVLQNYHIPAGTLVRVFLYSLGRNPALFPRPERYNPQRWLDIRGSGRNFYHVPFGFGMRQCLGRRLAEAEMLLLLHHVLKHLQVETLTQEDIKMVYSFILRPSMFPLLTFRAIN
# [2] = biological target: T2, Cytochrome P450 11B2, mitochondrial (Homo sapiens, UniProt P19099); assay: Inhibition of human CYP11B2 expressed in V79 cells assessed as aldosterone level after 3 hrs by HTRF assay in presence of 125 nM 11-deoxycorticosterone; assay type: cell-based
# T2 sequence (P19099 whole entry): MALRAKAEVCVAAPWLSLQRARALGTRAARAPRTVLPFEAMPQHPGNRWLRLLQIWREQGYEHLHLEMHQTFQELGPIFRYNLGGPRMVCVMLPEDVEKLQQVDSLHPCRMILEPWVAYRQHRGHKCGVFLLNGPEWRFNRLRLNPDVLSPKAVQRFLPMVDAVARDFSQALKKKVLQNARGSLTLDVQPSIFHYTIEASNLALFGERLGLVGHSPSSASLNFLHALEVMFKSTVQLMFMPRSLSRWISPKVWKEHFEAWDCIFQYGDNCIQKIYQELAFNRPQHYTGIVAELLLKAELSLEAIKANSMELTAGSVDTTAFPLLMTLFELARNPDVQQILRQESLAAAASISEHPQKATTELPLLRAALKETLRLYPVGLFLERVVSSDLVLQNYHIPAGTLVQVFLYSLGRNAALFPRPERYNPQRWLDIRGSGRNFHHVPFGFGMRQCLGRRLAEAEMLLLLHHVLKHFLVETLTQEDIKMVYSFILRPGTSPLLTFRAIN
# [3] = Intrinsic clearance in Sprague-Dawley rat liver microsomes by LC/MS method; assay type: ADME; settings: read-out: CLH
# [4] = Lipophilicity, log D of the compound by HPLC; assay type: physicochemical
# Summary of the method: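 Lipophilicity determined experimentally by HPLC.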
# [5] = Plasma clearance in Sprague-Dawley rat at 2 mg/kg, po administered through gavage by LC/MS/MS method; assay type: ADME, organism-based
# [6] = Oral bioavailability in Sprague-Dawley rat at 2 mg/kg administered through gavage; assay type: ADME, organism-based; settings: in vivo
# [7] = Half life in Sprague-Dawley rat at 2 mg/kg, po administered through gavage by LC/MS/MS method; assay type: ADME, organism-based; settings: in vivo
# Rattus norvegicus = assay: Dose normalized AUC in Sprague-Dawley rat at 2 mg/kg, po administered through gavage; assay type: ADME, organism-based; settings: in vivo
# [8] = Plasma protein binding in Sprague-Dawley rat; assay type: ADME, cell-free
# [9] = biological target: T3, Cytochrome P450 11B2, mitochondrial (Rattus norvegicus, UniProt P30099); assay: Inhibition of rat CYP11B2 expressed in V79 cells assessed as aldosterone level after 3 hrs by HTRF assay in presence of 500 nM 11-deoxycorticosterone; assay type: cell-based; settings: v79, 3 h
# T3 sequence (P30099 whole entry): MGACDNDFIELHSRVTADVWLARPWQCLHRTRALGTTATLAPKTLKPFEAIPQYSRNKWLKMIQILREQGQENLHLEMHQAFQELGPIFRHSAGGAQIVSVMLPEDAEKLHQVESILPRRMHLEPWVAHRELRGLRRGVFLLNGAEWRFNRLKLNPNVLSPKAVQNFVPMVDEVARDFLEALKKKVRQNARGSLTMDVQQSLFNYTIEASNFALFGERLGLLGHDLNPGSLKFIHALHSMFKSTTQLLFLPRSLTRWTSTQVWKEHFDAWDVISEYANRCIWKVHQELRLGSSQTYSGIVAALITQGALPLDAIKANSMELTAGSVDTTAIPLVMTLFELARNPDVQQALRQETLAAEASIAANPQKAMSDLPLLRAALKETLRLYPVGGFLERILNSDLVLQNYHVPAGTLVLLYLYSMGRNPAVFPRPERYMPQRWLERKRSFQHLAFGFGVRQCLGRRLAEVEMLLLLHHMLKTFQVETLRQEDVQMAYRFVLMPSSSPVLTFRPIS
# [10] = Inhibition of rhesus monkey CYP11B2 expressed in V79 cells assessed as aldosterone level after 3 hrs by HTRF assay in presence of 125 nM 11-deoxycorticosterone; assay type: cell-based; settings: Macaca mulatta, V79, 3 h
# Cytochrome P450 3A4 = Cytochrome P450 3A4 (Homo sapiens, UniProt P08684); assay: Inhibition of human CYP3A4; assay type: ADME
# Sequence of Cytochrome P450 3A4 (P08684 whole entry): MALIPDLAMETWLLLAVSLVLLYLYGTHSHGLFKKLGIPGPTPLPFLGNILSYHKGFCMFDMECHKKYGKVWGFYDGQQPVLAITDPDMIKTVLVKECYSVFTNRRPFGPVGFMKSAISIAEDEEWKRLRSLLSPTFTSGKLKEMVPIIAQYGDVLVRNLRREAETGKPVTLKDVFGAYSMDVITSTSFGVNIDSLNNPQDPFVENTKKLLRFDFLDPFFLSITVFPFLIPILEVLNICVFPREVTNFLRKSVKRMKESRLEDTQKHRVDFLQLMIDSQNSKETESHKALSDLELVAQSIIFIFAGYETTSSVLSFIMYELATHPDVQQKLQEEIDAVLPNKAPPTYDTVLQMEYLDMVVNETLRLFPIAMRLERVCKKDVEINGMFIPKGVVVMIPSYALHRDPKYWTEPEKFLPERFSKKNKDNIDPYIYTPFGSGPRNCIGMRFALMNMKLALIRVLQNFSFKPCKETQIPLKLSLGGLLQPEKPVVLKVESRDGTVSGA
# [11] = biological target: T4, Steroid 17-alpha-hydroxylase/17,20 lyase (Homo sapiens, UniProt P05093); assay: Inhibition of human CYP17 expressed in COS7 cells assessed as DHEA level after 3 hrs by EIA assay in presence of 360 nM 17-hydroxypregnenolone; assay type: cell-based, COS-7
# T4 sequence (P05093 whole entry): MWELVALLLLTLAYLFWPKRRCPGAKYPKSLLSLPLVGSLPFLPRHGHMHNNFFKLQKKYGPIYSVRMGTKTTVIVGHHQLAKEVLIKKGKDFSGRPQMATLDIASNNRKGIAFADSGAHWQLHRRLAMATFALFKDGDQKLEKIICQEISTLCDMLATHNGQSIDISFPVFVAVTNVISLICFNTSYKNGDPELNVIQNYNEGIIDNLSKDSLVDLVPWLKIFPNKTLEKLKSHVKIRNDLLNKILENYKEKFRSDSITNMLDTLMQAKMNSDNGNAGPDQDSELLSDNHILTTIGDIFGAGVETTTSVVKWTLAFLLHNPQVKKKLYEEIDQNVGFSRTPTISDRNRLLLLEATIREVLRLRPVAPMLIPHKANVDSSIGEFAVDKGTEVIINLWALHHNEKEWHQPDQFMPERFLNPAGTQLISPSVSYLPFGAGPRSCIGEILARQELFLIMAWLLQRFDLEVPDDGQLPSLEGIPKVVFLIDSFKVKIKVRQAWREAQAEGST
# Aromatase = biological target: T5, Aromatase (Homo sapiens, UniProt P11511); assay: Inhibition of human CYP19
# T5 sequence (P11511 whole entry): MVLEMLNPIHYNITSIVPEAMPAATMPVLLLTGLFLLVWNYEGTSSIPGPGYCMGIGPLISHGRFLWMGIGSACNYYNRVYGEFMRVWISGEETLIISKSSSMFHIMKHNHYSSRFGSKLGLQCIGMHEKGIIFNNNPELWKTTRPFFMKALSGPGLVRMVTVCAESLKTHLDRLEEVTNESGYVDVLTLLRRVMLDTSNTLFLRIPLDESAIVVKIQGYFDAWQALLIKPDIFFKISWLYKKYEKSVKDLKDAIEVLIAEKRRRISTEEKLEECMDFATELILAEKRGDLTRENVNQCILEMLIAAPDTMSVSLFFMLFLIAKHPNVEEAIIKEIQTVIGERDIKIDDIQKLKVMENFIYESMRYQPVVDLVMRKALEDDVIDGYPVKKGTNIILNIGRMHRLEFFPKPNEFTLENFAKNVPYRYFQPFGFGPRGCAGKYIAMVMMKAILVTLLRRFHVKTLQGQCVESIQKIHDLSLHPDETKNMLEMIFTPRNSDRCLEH
# CYP11B1 = biological target: T6, CYP11B1 (Homo sapiens, UniProt P15538); assay: as §1; assay type: cell-based; settings: human, V79 cells expressing human CYP11B1, probe 11-deoxycortisol (250 nM)
# T6 sequence (P15538 whole entry): T1 sequence (P15538 whole entry)
SMILES,Ratio IC50 (Homo sapiens),IC50 [1] [µM],IC50 [2] [µM],also measured
FC(F)(F)c1nnc2n1-c1ccc(-c3cccnc3)cc1CC2,> 16,> 8.33,0.506,
c1cncc(-c2ccc3c(c2)CCc2nncn2-3)c1,> 33,> 10,0.3,
C[C@@](O)(c1cncc(-c2ccc3c(c2)CCc2nnc(C(F)(F)F)n2-3)c1)C(F)(F)F,> 18,> 8.33,0.476,logD [4]: 2.2
Cc1nnc2n1-c1ccc(-c3cncc(S(=O)(=O)c4ccccc4)c3)cc1CC2,,1.5,0.04,
C[C@](O)(c1cncc(-c2ccc3c(c2)CCc2nnc(C(F)(F)F)n2-3)c1)C(F)(F)F,2,0.887,0.461,logD [4]: 2.2
Cc1nnc2n1-c1ccc(-c3cccnc3)cc1CC2,> 24,> 10,0.423,CLint scaled [3]: 55 mL/min/kg; CL/F [5]: 38 mL/min/kg; bioavailability [6]: 6%; half-life [7]: 12 min; AUC/dose (Rattus norvegicus): 0.1 µM·kg·h/mg
c1cncc(-c2ccc3c(c2)CCc2nnc(C4CC4)n2-3)c1,> 21,> 10,0.487,
c1cncc(-c2ccc3c(c2)CCc2nnc(C4CCCCC4)n2-3)c1,> 3,> 8.33,2.4,
c1ccc(-c2nnc3n2-c2ccc(-c4cccnc4)cc2CC3)cc1,13,1.36,0.103,IC50 (Cytochrome P450 3A4): 36.5 µM; IC50 [11]: 0.084 µM; IC50 (Aromatase): 0.021 µM
Cc1nnc2n1-c1ccc(-c3cncc4ccccc34)cc1CC2,,,0.005,CLint scaled [3]: 33 mL/min/kg; IC50 at 3 h (CYP11B1): 0.407 µM; CL/F [5]: 150 mL/min/kg; bioavailability [6]: 75%; half-life [7]: 24 min; AUC/dose (Rattus norvegicus): 0.27 µM·kg·h/mg

# Now from value to compound, other results behind:
Ratio IC50 (Homo sapiens),IC50 [1] [µM],IC50 [2] [µM],SMILES,also measured
,> 8.33,> 8.33,CNC(=O)c1cncc(-c2ccc3c(c2)CCc2nnc(C)n2-3)c1,
3,1.47,0.526,CC(C)(O)c1cncc(-c2ccc3c(c2)CCc2nnc(C(F)(F)F)n2-3)c1,CLint scaled [3]: < 20 mL/min/kg; logD [4]: 1.5; CL/F [5]: 10 mL/min/kg; bioavailability [6]: 83%; half-life [7]: 174 min; AUC/dose (Rattus norvegicus): 3.87 µM·kg·h/mg; fraction unbound [8]: 0.997
> 29,> 8.33,0.283,Cc1nnc2n1-c1ccc(-c3cncc(C(C)(C)O)c3)cc1CC2,CLint scaled [3]: < 20 mL/min/kg; logD [4]: 0.6; CL/F [5]: 50 mL/min/kg; inhibition (INH) [9]: Active; bioavailability [6]: 19%; IC50 [10]: 0.034 µM; half-life [7]: 90 min; AUC/dose (Rattus norvegicus): 0.19 µM·kg·h/mg
,2.2,0.058,COC(=O)c1cncc(-c2ccc3c(c2)CCc2nnc(C)n2-3)c1,IC50 (Cytochrome P450 3A4): > 50 µM; IC50 [11]: > 10 µM; IC50 (Aromatase): > 10 µM
,> 10,0.558,Cc1nnc2n1-c1ccc(-c3cncc(F)c3)cc1CC2,
,> 8.33,> 8.33,Cc1nnc2n1-c1ccc(-c3cncc(C(=O)N(C)C)c3)cc1CC2,
,0.317,0.019,COC(=O)C(C)(C)c1cncc(-c2ccc3c(c2)CCc2nnc(C)n2-3)c1,
,> 8.33,> 8.33,Cc1nnc2n1-c1ccc(-c3cncc(S(C)(=O)=O)c3)cc1CC2,
,0.219,0.019,COC(C)(C)c1cncc(-c2ccc3c(c2)CCc2nnc(C)n2-3)c1,CLint scaled [3]: 107 mL/min/kg; IC50 (Cytochrome P450 3A4): > 50 µM; IC50 [11]: > 10 µM; IC50 (Aromatase): 11.2 µM; CL/F [5]: 177 mL/min/kg; inhibition (INH) [9]: Active; bioavailability [6]: 10%; IC50 [10]: 0.003 µM; half-life [7]: 18 min; AUC/dose (Rattus norvegicus): 0.03 µM·kg·h/mg
,> 8.33,0.109,Cc1nnc2n1-c1ccc(-c3cncc([C@@](C)(O)C(F)(F)F)c3)cc1CC2,logD [4]: 1.2
,> 10,0.486,Cc1nnc2n1-c1ccc(-c3cncc(C(F)(F)F)c3)cc1CC2,
